Results published in ChEMBL document CHEMBL1157589, “Antifungal 3,5-disubstituted furanones: From 5-acyloxymethyl to 5-alkylidene derivatives” (Bioorg Med Chem, 2010).
pIC50: −log10 of the molar value. Converted amounts (≈) assume the structure as drawn.

Assays:
Lichtheimia corymbifera [1] = experiment: Antifungal activity against Absidia corymbifera 272 after 48 hrs by microdilution method; assay type: functional; details: Lichtheimia corymbifera, 272, 48 h
How it was run: (§1)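 Filamentous strains held on Sabouraud dextrose agar. NCCLS M27-A broth microdilution in RPMI 1640 with L-glutamine and 0.165 M MOPS, pH 7.0. DMSO diluent ≤2% final; twofold dilutions 500–0.48. Inoculum 5 × 10³ ± 0.2 cfu mL⁻¹ final.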

Candida parapsilosis [2] = experiment: Antifungal activity against Candida parapsilosis ATCC 22019 after 24 hrs by microdilution method; assay type: functional; details: Lodderomyces parapsilosis, ATCC 22019, 24 h
How it was run: (§2)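 Yeasts held on Sabouraud dextrose agar. MIC by NCCLS M27-A broth microdilution in RPMI 1640 with L-glutamine, buffered with 0.165 M MOPS to pH 7.0. Compounds in DMSO (≤2% final), twofold dilutions 500–0.48. Final inoculum 5 × 10³ ± 0.2 cfu mL⁻¹. Incubated at 35 °C; absorbance at 540 nm read at 24 and 48 h. MIC is 80% growth inhibition versus control; run twice in duplicate.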

[3] = test system: Trichophyton mentagrophytes; experiment: Antifungal activity against Trichophyton mentagrophytes 445 after 72 hrs by microdilution method; assay type: functional; details: Trichophyton mentagrophytes, 445, 72 h
How it was run: (§3)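 Dermatophyte held on Sabouraud dextrose agar. M27-A microdilution in MOPS-buffered (0.165 M, pH 7.0) RPMI 1640 with L-glutamine. DMSO ≤2% final; twofold dilutions 500–0.48. Inoculum 5 × 10³ ± 0.2 cfu mL⁻¹ final. Incubated at 35 °C; MIC read visually at 72 and 120 h as 80% inhibition of control growth; determined twice in duplicate.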

Trichosporon beigelii [4] = experiment: Antifungal activity against Trichosporon beigelii 1188 after 48 hrs by microdilution method; assay type: functional; details: Trichosporon beigelii, 1188, 48 h; how it was run: as §2
[5] = test system: Trichophyton mentagrophytes; experiment: Antifungal activity against Trichophyton mentagrophytes 445 after 120 hrs by microdilution method; assay type: functional; details: Trichophyton mentagrophytes, 445, 120 h; how it was run: as §3
Nakaseomyces glabratus [6] = experiment: Antifungal activity against Candida glabrata 20/I after 24 hrs by microdilution method; assay type: functional; how it was run: as §2
Lichtheimia corymbifera [7] = experiment: Antifungal activity against Absidia corymbifera 272 after 24 hrs by microdilution method; assay type: functional; details: Lichtheimia corymbifera, 272, 24 h; how it was run: as §1
Nakaseomyces glabratus [8] = experiment: Antifungal activity against Candida glabrata 20/I after 48 hrs by microdilution method; assay type: functional; how it was run: as §2
Candida albicans [9] = experiment: Antifungal activity against Candida albicans ATCC 44859 after 24 hrs by microdilution method; assay type: functional; details: ATCC 44859, 24 h; how it was run: as §2
Pichia kudriavzevii [10] = experiment: Antifungal activity against Candida krusei ATCC 6258 after 48 hrs by microdilution method; assay type: functional; details: ATCC 6258, 48 h; how it was run: as §2
Candida parapsilosis [11] = experiment: Antifungal activity against Candida parapsilosis ATCC 22019 after 48 hrs by microdilution method; assay type: functional; details: Lodderomyces parapsilosis, ATCC 22019, 48 h; how it was run: as §2
Pichia kudriavzevii [12] = experiment: Antifungal activity against Candida krusei E28 after 24 hrs by microdilution method; assay type: functional; details: E28, 24 h; how it was run: as §2
Candida albicans [13] = experiment: Antifungal activity against Candida albicans ATCC 90028 after 48 hrs by microdilution method; assay type: functional; details: ATCC 90028, 48 h; how it was run: as §2
Aspergillus fumigatus [14] = experiment: Antifungal activity against Aspergillus fumigatus 231 after 48 hrs by microdilution method; assay type: functional; details: Aspergillus fumigatus, 231, 48 h; how it was run: as §1
Pichia kudriavzevii [15] = experiment: Antifungal activity against Candida krusei E28 after 48 hrs by microdilution method; assay type: functional; details: E28, 48 h; how it was run: as §2
Trichosporon beigelii [16] = experiment: Antifungal activity against Trichosporon beigelii 1188 after 24 hrs by microdilution method; assay type: functional; details: Trichosporon beigelii, 1188, 24 h; how it was run: as §2
Candida albicans [17] = experiment: Antifungal activity against Candida albicans ATCC 44859 after 48 hrs by microdilution method; assay type: functional; details: ATCC 44859, 48 h; how it was run: as §2
Candida tropicalis [18] = experiment: Antifungal activity against Candida tropicalis 156 after 48 hrs by microdilution method; assay type: functional; details: Candida tropicalis, 156, 48 h; how it was run: as §2
Candida albicans [19] = experiment: Antifungal activity against Candida albicans ATCC 90028 after 24 hrs by microdilution method; assay type: functional; details: ATCC 90028, 24 h; how it was run: as §2
Clavispora lusitaniae [20] = experiment: Antifungal activity against Candida lusitaniae 2446/I after 48 hrs by microdilution method; assay type: functional; how it was run: as §2
Aspergillus fumigatus [21] = experiment: Antifungal activity against Aspergillus fumigatus 231 after 24 hrs by microdilution method; assay type: functional; details: Aspergillus fumigatus, 231, 24 h; how it was run: as §1
Pichia kudriavzevii [22] = experiment: Antifungal activity against Candida krusei ATCC 6258 after 24 hrs by microdilution method; assay type: functional; details: ATCC 6258, 24 h; how it was run: as §2
Clavispora lusitaniae [23] = experiment: Antifungal activity against Candida lusitaniae 2446/I after 24 hrs by microdilution method; assay type: functional; how it was run: as §2
Candida tropicalis [24] = experiment: Antifungal activity against Candida tropicalis 156 after 24 hrs by microdilution method; assay type: functional; details: Candida tropicalis, 156, 24 h; how it was run: as §2
HL-60 = experiment: Cytostatic activity against human HL60 cells after 72 hrs by XTT assay; assay type: functional, cell-based; details: Homo sapiens, HL-60, 72 h; read-out: IC50
How it was run: (§4)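 Leukemia cells (L1210 ATCC CCL 219, CCRF-CEM ATCC CCL 119, HL-60 ATCC CCL 240) grown in 24-well plates in RPMI 1640 with fetal calf serum. Growth assessed 72 h after drug addition. Viability measured by XTT spectrophotometric assay; potency given as IC50.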

HeLa S3 = experiment: Cytostatic activity against human HeLaS3 cells after 48 hrs by XTT assay; details: Homo sapiens, HeLa S3, 48 h; read-out: IC50
CCRF-CEM = experiment: Cytostatic activity against human CCRF-CEM cells after 72 hrs by XTT assay; assay type: functional, cell-based; details: Homo sapiens, CCRF-CEM, 72 h; read-out: IC50; how it was run: as §4

O=C1OC(COc2ccc(O)cc2)C=C1c1ccc(Br)cc1 (stereo unspecified)
MIC80 (Lichtheimia corymbifera [1]): 62.5 µM (≈ 22.6 µg/mL) | MIC80 (Candida parapsilosis [2]): 7.81 µM (≈ 2.82 µg/mL) | MIC80 [3]: 1.95 µM (≈ 0.704 µg/mL) | MIC80 (Trichosporon beigelii [4]): 15.6 µM (≈ 5.64 µg/mL) | MIC80 [5]: 1.95 µM (≈ 0.704 µg/mL) | MIC80 (Nakaseomyces glabratus [6]): 1.95 µM (≈ 0.704 µg/mL) | MIC80 (Lichtheimia corymbifera [7]): 15.6 µM (≈ 5.64 µg/mL) | MIC80 (Nakaseomyces glabratus [8]): 1.95 µM (≈ 0.704 µg/mL) | MIC80 (Candida albicans [9]): 0.97 µM (≈ 0.35 µg/mL) | MIC80 (Pichia kudriavzevii [10]): 15.6 µM (≈ 5.64 µg/mL) | MIC80 (Candida parapsilosis [11]): 15.6 µM (≈ 5.64 µg/mL) | MIC80 (Pichia kudriavzevii [12]): 7.81 µM (≈ 2.82 µg/mL) | MIC80 (Candida albicans [13]): 3.9 µM (≈ 1.41 µg/mL) | MIC80 (Aspergillus fumigatus [14]): 7.81 µM (≈ 2.82 µg/mL) | MIC80 (Pichia kudriavzevii [15]): 15.6 µM (≈ 5.64 µg/mL) | MIC80 (Trichosporon beigelii [16]): 7.81 µM (≈ 2.82 µg/mL) | MIC80 (Candida albicans [17]): 1.95 µM (≈ 0.704 µg/mL) | MIC80 (Candida tropicalis [18]): 7.81 µM (≈ 2.82 µg/mL) | MIC80 (Candida albicans [19]): 1.95 µM (≈ 0.704 µg/mL) | MIC80 (Clavispora lusitaniae [20]): 7.81 µM (≈ 2.82 µg/mL) | MIC80 (Aspergillus fumigatus [21]): 1.95 µM (≈ 0.704 µg/mL) | MIC80 (Pichia kudriavzevii [22]): 7.81 µM (≈ 2.82 µg/mL) | MIC80 (Clavispora lusitaniae [23]): 3.9 µM (≈ 1.41 µg/mL) | MIC80 (Candida tropicalis [24]): 7.81 µM (≈ 2.82 µg/mL)

C[C@@H]1[C@H](O)[C@@H](C)/C=C/C=C/C=C/C=C/C=C/C=C/C=C/[C@H](O[C@@H]2O[C@H](C)[C@@H](O)[C@H](N)[C@@H]2O)C[C@@H]2O[C@](O)(C[C@@H](O)C[C@@H](O)[C@H](O)CC[C@@H](O)C[C@@H](O)CC(=O)O[C@H]1C)C[C@H](O)[C@H]2C(=O)O [AMPHOTERICIN B]
MIC95 (Lichtheimia corymbifera [1]): 2.16 µM (≈ 2 µg/mL) | MIC95 (Candida parapsilosis [2]): 0.03 µM (≈ 0.0277 µg/mL) | MIC95 (Trichosporon beigelii [4]): 1.8 µM (≈ 1.66 µg/mL) | MIC95 (Nakaseomyces glabratus [6]): 0.03 µM (≈ 0.0277 µg/mL) | MIC95 (Nakaseomyces glabratus [8]): 0.09 µM (≈ 0.0832 µg/mL) | MIC95 (Candida albicans [9]): 0.03 µM (≈ 0.0277 µg/mL) | MIC95 (Pichia kudriavzevii [10]): 0.14 µM (≈ 0.129 µg/mL) | MIC95 (Candida parapsilosis [11]): 0.14 µM (≈ 0.129 µg/mL) | MIC95 (Pichia kudriavzevii [12]): 0.14 µM (≈ 0.129 µg/mL) | MIC95 (Candida albicans [13]): 0.14 µM (≈ 0.129 µg/mL) | MIC95 (Aspergillus fumigatus [14]): 0.23 µM (≈ 0.213 µg/mL) | MIC95 (Pichia kudriavzevii [15]): 0.18 µM (≈ 0.166 µg/mL) | MIC95 (Candida albicans [17]): 0.06 µM (≈ 0.0554 µg/mL) | MIC95 (Candida tropicalis [18]): 0.11 µM (≈ 0.102 µg/mL) | MIC95 (Candida albicans [19]): 0.07 µM (≈ 0.0647 µg/mL) | MIC95 (Clavispora lusitaniae [20]): 0.27 µM (≈ 0.25 µg/mL) | MIC95 (Aspergillus fumigatus [21]): 0.18 µM (≈ 0.166 µg/mL) | MIC95 (Pichia kudriavzevii [22]): 0.14 µM (≈ 0.129 µg/mL) | MIC95 (Clavispora lusitaniae [23]): 0.14 µM (≈ 0.129 µg/mL) | MIC95 (Candida tropicalis [24]): 0.09 µM (≈ 0.0832 µg/mL)

COC(=O)c1ccc(OCC2C=C(c3ccc(Br)cc3)C(=O)O2)cc1 (stereo unspecified)
MIC80 (Lichtheimia corymbifera [1]): 125 µM (≈ 50.4 µg/mL) | MIC80 (Candida parapsilosis [2]): 15.6 µM (≈ 6.3 µg/mL) | MIC80 [3]: 3.9 µM (≈ 1.57 µg/mL) | MIC80 (Trichosporon beigelii [4]): 15.6 µM (≈ 6.3 µg/mL) | MIC80 [5]: 3.9 µM (≈ 1.57 µg/mL) | MIC80 (Nakaseomyces glabratus [6]): 3.9 µM (≈ 1.57 µg/mL) | MIC80 (Lichtheimia corymbifera [7]): 62.5 µM (≈ 25.2 µg/mL) | MIC80 (Nakaseomyces glabratus [8]): 3.9 µM (≈ 1.57 µg/mL) | MIC80 (Candida albicans [9]): 0.48 µM (≈ 0.194 µg/mL) | pIC50 (HL-60): 5.39 | MIC80 (Pichia kudriavzevii [10]): 15.6 µM (≈ 6.3 µg/mL) | MIC80 (Candida parapsilosis [11]): 15.6 µM (≈ 6.3 µg/mL) | MIC80 (Pichia kudriavzevii [12]): 15.6 µM (≈ 6.3 µg/mL) | MIC80 (Candida albicans [13]): 7.81 µM (≈ 3.15 µg/mL) | pIC50 (HeLa S3): 5.35 | MIC80 (Aspergillus fumigatus [14]): 7.81 µM (≈ 3.15 µg/mL) | MIC80 (Pichia kudriavzevii [15]): 15.6 µM (≈ 6.3 µg/mL) | MIC80 (Trichosporon beigelii [16]): 7.81 µM (≈ 3.15 µg/mL) | MIC80 (Candida albicans [17]): 1.95 µM (≈ 0.786 µg/mL) | MIC80 (Candida tropicalis [18]): 15.6 µM (≈ 6.3 µg/mL) | MIC80 (Candida albicans [19]): 3.9 µM (≈ 1.57 µg/mL) | MIC80 (Clavispora lusitaniae [20]): 15.6 µM (≈ 6.3 µg/mL) | MIC80 (Aspergillus fumigatus [21]): 3.9 µM (≈ 1.57 µg/mL) | MIC80 (Pichia kudriavzevii [22]): 15.6 µM (≈ 6.3 µg/mL) | pIC50 (CCRF-CEM): 5.90 | MIC80 (Clavispora lusitaniae [23]): 7.81 µM (≈ 3.15 µg/mL) | MIC80 (Candida tropicalis [24]): 15.6 µM (≈ 6.3 µg/mL)
